# APJ antagonist – blocks the human apelin receptor APJ; P35414; CHO-K1 APJ beta-arrestin complementation, luminescence; inhibition, % at 20 µM; actives 0.32% (n = 330,000); AID 2521;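 active means inhibition above about 40% at 20 µM, limit read from the data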;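 further: cells challenged with 10 nM apelin-13 agonist together with compound; plate controls were apelin-13 plus DMSO wells for no effect and DMSO wells lacking apelin-13 for full effect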
# m5-HT2A agonist – mouse HTR2A agonism via beta-arrestin recruitment; AID 624169; actives 0.66% (n = 360,000); P35363; activation, % at 7.6 µM; CHO-K1 mHTR2A beta-arrestin complementation, luminescence; percent of 30 µM serotonin response;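 active means activation above a run cutoff, the mean activation of all tested compounds plus 3 SD, cut at about 14% in these data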;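 further: 0% = plate median of compound wells and 100% = 30 µM serotonin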
# Target sequence (P35363 whole entry, looked up): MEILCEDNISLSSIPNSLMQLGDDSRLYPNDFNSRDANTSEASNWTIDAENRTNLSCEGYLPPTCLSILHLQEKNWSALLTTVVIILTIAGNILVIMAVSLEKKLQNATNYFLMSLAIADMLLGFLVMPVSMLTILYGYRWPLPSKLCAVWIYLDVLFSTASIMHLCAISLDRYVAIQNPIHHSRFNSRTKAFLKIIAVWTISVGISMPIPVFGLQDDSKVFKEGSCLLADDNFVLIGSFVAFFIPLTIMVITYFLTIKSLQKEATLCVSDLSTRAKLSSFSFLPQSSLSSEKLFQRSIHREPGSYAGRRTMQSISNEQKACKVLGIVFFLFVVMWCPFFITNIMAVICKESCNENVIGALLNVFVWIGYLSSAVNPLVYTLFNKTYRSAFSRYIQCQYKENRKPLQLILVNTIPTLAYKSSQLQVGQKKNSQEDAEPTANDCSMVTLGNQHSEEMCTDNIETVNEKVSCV
# CCR6 antagonist – blocks CCL20-driven beta-arrestin recruitment at human CCR6; CHO-K1 CCR6 PathHunter beta-arrestin, luminescence, CCL20-stimulated; inhibition, % at 20 µM; actives 0.49% (n = 340,000); AID 493098;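 active means compounds whose inhibition of the agonist-driven luminescence signal at 20 µM reaches about 50%, limit read from the data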;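 further: cells stimulated with CCL20 at 14 nM final; plate controls were DMSO with CCL20 for no effect and DMSO without agonist for full effect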
# CXCR6 block – inhibitors of human CXCR6 receptor. actives 0.36% (n = 360,000). O00574. CHO-K1 PathHunter CXCR6 beta-arrestin, luminescence. inhibition, % at 20 µM. AID 602244; in the data active means inhibition above about 34%, passing the limit was not always enough;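 further: antagonist mode with CXCL16 agonist at 10 nM final; 0% = 10 nM CXCL16 with DMSO and 100% = unstimulated wells without agonist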
# Target sequence (O00574 whole entry, looked up): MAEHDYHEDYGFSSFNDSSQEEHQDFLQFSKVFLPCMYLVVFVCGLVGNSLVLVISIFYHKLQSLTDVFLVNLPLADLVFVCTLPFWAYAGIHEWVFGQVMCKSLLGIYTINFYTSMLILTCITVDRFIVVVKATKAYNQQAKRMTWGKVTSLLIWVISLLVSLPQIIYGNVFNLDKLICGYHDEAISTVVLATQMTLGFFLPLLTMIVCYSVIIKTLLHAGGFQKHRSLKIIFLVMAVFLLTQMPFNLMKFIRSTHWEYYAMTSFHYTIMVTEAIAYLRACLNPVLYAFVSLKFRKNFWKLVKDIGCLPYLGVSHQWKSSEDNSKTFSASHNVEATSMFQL
# APJ agonist – activates the human apelin receptor APJ | P35414 | CHO-K1 APJ PathHunter beta-arrestin, luminescence; 0% DMSO wells, 100% apelin | activation, % at 20 µM | actives 0.11% (n = 330,000) | AID 2520;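 active means activation more than six SD over the plate average, tested at 20 µM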;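 further: 0% = DMSO alone and 100% = apelin-13 at 10 nM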
#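 Test system – PathHunter CHO-K1 APJ (AGTRL-1) beta-arrestin reporter cells · Input – 1000 cells/well · Compound – single test compound dose, 20 µM final, 1% DMSO · Times – compound stimulation 90 min at 25 °C, detection 60 min · Technique – beta-gal luminescence · Read-out basis – APJ–arrestin association signal · Control set – negative DMSO alone, positive Apelin-13 at 10 nM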
# EBI2 antag – antagonists of human EBI2 receptor; AID 651636; EBI2 beta-arrestin recruitment, luminescence, 7a,25-OHC stimulated; actives 0.81% (n = 360,000); inhibition, % at 5 µM; P32249; in the data active means inhibition above about 38%;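 further: enzyme fragment complementation signal reports receptor beta-arrestin coupling in cells; 0% = agonist plus DMSO wells and 100% = wells without agonist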
# CXCR6 antag conf – confirmation of human CXCR6 receptor antagonists | shares compounds with CXCR6 block | CHO-K1 CXCR6 PathHunter beta-arrestin, luminescence | inhibition, % at 20 µM | actives 65% (n = 700);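 active means mean inhibition over four retests above 40%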;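 further: receptor stimulated with 10 nM CXCL16 agonist; beta-galactosidase fragment complementation upon beta-arrestin recruitment to receptor; plate controls were CXCL16 plus DMSO for no effect and DMSO without CXCL16 for full effect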
# OPRM1 ag – OPRM1 agonism in mouse HTR2A counterscreen. shares compounds with m5-HT2A agonist. U2OS OPRM1 beta-arrestin PathHunter, luminescence; DMSO 0%, DAMGO 9.3 µM 100%. activation, % at 9.3 µM. actives 5.3% (n = 2,300). AID 624380;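 active means mean activation above the mean of DMSO-only wells plus 3 SD, cut at about 0.5% in these data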
# HTR2A ag conf – confirmation of mouse HTR2A serotonin receptor agonists; actives 19% (n = 2,300); activation, % at 7.6 µM; shares compounds with m5-HT2A agonist; CHO-K1 PathHunter beta-arrestin recruitment, luminescence; DMSO 0%, 30 µM serotonin 100%;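 active means mean activation across triplicates above the hit threshold derived in the original primary screen, cut at about 15% in these data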
# EBI2 antag conf – EBI2 (human) antagonism, single concentration confirmation; shares compounds with EBI2 antag; EBI2 beta-arrestin luminescence, 7a,25-OHC antagonism; inhibition, % at 5 µM; actives 29% (n = 2,400); AID 651997;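 active means inhibition of at least 50%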
# EBI2 ag – EBI2 agonism counter-screen; shares compounds with EBI2 antag; EBI2-expressing cells, agonist mode, luminescence, 60 min; 0% vehicle, 100% 7α,25-dihydroxycholesterol control; activation, % at 5 µM; 2,400 tested, under 10 active; AID 652000;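 active means activation of at least 50%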
# bGal cs – counter-screen for EBI2 antagonists: E. coli beta-galactosidase inhibition. shares compounds with EBI2 antag. purified beta-galactosidase, luminescent Galacton Star, 15 min. inhibition, % at 5 µM. actives 1% (n = 2,400). AID 652176;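 active means replicate-average signal at least 3 plate SD below neutral wells, shown as high inhibition, flagging enzyme-inhibiting false positives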;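 further: 0% = DMSO wells with enzyme and 100% = wells lacking enzyme; higher means stronger loss of beta-gal luminescence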
# The depositor's hits bear a star; x = not tested or not shown. Only some compounds are listed: those with a hit (about 2.2% of all), similar ones and a draw of the others.
SMILES,APJ antagonist,m5-HT2A agonist,CCR6 antagonist,CXCR6 block,APJ agonist,EBI2 antag,OPRM1 ag,HTR2A ag conf,others
Cc1ccsc1C(=O)N1CCCC(C)(C(=O)O)C1 (centres undefined),x,14.5*,x,-0.6,x,-13.3,-0.5,-1.8,
CC(=O)c1sc(NC(=O)c2cc(S(=O)(=O)N3CCOCC3)ccc2F)nc1C,0.6,14.6*,1.9,-3.0,3.5,-9.1,-0.6,-0.6,
CNc1ncnc2c1ncn2[C@H]1CN(Cc2ccc3c(c2)OCO3)C[C@@H](CO)O1,x,-2.3,x,6.8,x,-0.1,x,x,
CC1(C(=O)Nc2ccc3c(c2)OCCO3)CCN1C(=O)c1ccco1 (centres undefined),x,2.0,x,0.4,x,-8.1,x,x,
CCOC(=O)C1(C)CCCN1C(=O)c1ccccc1OC (centres undefined),x,15.0*,x,3.2,x,-10.6,-0.5,-3.5,
Cc1cccc(C)c1NC(=O)C(c1ccnc2ccccc12)N1CCN(CCN(C)C)CC1 (centres undefined),x,-2.4,x,x,x,-10.6,x,x,
COc1cccc(S(=O)(=O)N(C)C[C@H]2OCc3cnnn3CCCC(=O)N([C@H](C)CO)C[C@H]2C)c1,x,6.4,x,1.6,x,-7.8,x,x,
COc1cc(NC(=O)CN2C(=O)C(c3ccccc3)=NC2(C)C)cc(OC)c1,6.8,28.1*,5.5,8.3,-0.3,-1.0,-0.5,-3.5,
O=C(CSc1ccc2nnc(-c3ccncc3)n2n1)Nc1ccc2c(c1)OCO2,-46.3,35.3*,5.6,-1.0,-1.8,2.2,-0.2,-0.3,
O=c1c2ccccc2nc(-c2ccc([N+](=O)[O-])cc2)n1O,-8.1,15.7*,6.1,-9.0,-4.5,-4.6,-0.4,-2.3,
Nc1ncc(-c2ccccc2)c(-c2ccc(OCc3ccccc3)cc2O)n1,-12.3,3.1,2.5,2.5,-0.7,19.9,x,x,
CCS(=O)(=O)c1ccc(Sc2nncn2C)c([N+](=O)[O-])c1,-68.2,14.5*,-19.2,-17.6,3.7,-14.1,0.0,3.9,
O=C(CN1C(=O)NC2(CCCC2)C1=O)OCc1c(F)cccc1Cl,19.2,16.7*,7.2,-1.2,4.1,-3.5,-0.6,-1.3,
O=C(Nc1ccccc1)C(=O)Nc1cccnc1,-7.9,21.8*,-0.2,9.8,-3.6,3.5,-0.5,-2.3,
COc1cccc(CN2CCC2(C)C(=O)Nc2ccc(C)c(O)c2)c1F (centres undefined),x,-0.7,x,-8.2,x,-0.9,x,x,
CCSc1ccc(-c2nn(-c3ccccc3)cc2/C=C(/C#N)C(=O)NC)cc1,x,1.4,4.3,-4.3,x,-4.9,x,x,
CCC(CC)C(=O)N(C)c1c(C)nc2c(OCc3ccc(Cl)cc3Cl)cccn12,x,-4.5,x,50.8*,x,47.3*,x,x,CXCR6 antag conf=23.5;EBI2 antag conf=45.7;EBI2 ag=-1.2;bGal cs=8.3
O=[N+]([O-])c1ccc(N/N=C/c2sc(N3CCOCC3)nc2-c2ccccc2)c(S(=O)(=O)Nc2ccc(Cl)cc2)c1,x,1.8,83.0*,51.7*,x,51.5*,x,x,CXCR6 antag conf=61.6*;EBI2 antag conf=30.3;EBI2 ag=-1.5;bGal cs=12.5
CCCCn1c(N)c(N(CCOC)C(=O)c2cc3c(s2)CCC(C)C3)c(=O)[nH]c1=O (centres undefined),13.5,14.9*,-10.5,-2.2,-4.6,2.2,-0.6,-0.9,
COc1ccc(Nc2ccc(OC)cc2)cc1,-17.6,10.7,-22.0,8.9,1.5,9.9,x,x,
Cc1[nH]c(=O)[nH]c(=O)c1S(=O)(=O)N1CCCC(C(=O)N2CCN(c3ccccc3Cl)CC2)C1 (centres undefined),-4.5,-2.1,2.4,3.9,-2.3,0.2,x,x,
Cc1oc(-c2cccc(Cl)c2)nc1CS(=O)(=O)CC(=O)NCCCN1CCOCC1,10.8,25.2*,2.9,3.9,-2.1,-2.8,-0.4,-3.8,
Cc1ccc(S(=O)(=O)Nc2ccc3c(c2)CC(=O)N([C@H](C)CO)C[C@@H](C)[C@H](CN(C)Cc2ccc(-c4ccccc4)cc2)O3)cc1,1.8,19.0*,-18.1,-1.1,-1.4,10.5,-0.7,18.0*,
Cc1ccc(S(=O)(=O)N2CCCCC2)cc1NC(=O)COC(=O)CN1C(=O)NC2(CC(C)CC(C)(C)C2)C1=O (centres undefined),x,0.8,5.3,-6.2,x,-1.9,x,x,
COc1ccccc1-c1ccc2c(c1)C(C)(Cc1cccc(C#N)c1)C(=O)N2 (centres undefined),x,3.8,x,-0.3,x,22.7,x,x,
SMILES,APJ antagonist,m5-HT2A agonist,CCR6 antagonist,CXCR6 block,APJ agonist,EBI2 antag,OPRM1 ag,HTR2A ag conf,others
O=S(=O)(NCc1csc(-c2cccnc2)n1)c1ccc(Br)cc1,12.5,8.2,3.5,-4.6,0.0,-3.6,x,x,
Cc1ccc(NC(=S)NNc2ncc(C(F)(F)F)cc2Cl)cc1,-18.2,-12.4,90.4*,77.5*,-2.0,42.3*,x,x,CXCR6 antag conf=58.2*;EBI2 antag conf=32.6;EBI2 ag=-1.2;bGal cs=15.0
Cc1cc(Cl)ccc1OCC(=O)N(Cc1cccs1)C1CCS(=O)(=O)C1 (centres undefined),10.5,1.9,17.1,1.5,-2.6,1.9,x,x,
Cc1nc2ccc(S(=O)(=O)CCC(=O)NCCc3ccccc3)cc2s1,x,-4.6,x,1.0,x,-5.8,x,x,
COc1c(C)cc(C(O)c2ncc(-c3ccccc3F)[nH]2)cc1C (centres undefined),x,2.5,x,2.9,x,-7.8,x,x,
COc1ccc(S(=O)(=O)N2CCC(C(=O)Nc3ccc(S(=O)(=O)N4CCCC4)cc3)CC2)cc1OC,14.8,16.4*,11.5,12.8,9.9,-2.2,-0.4,-3.3,
O=C1Nc2ccc(Br)cc2C1=C1CCCCC1,-4.5,2.2,-4.4,-2.0,1.3,-8.8,x,x,
CC(C)n1c(CNC(=O)c2ccccc2)nc2ccccc21,-12.4,-2.6,1.9,2.2,6.5,-5.4,x,x,
COc1cccc(-n2c(SCC(=O)N3CCCCC3)nc3c([nH]c4ccccc43)c2=O)c1,-1.3,20.8*,13.3,7.1,-4.3,7.0,-0.6,-3.6,
CCCCNC(=O)c1c(N)[nH]c(C(=O)c2ccccc2)c1-c1ccc(Cl)cc1,x,-4.6,x,-8.4,x,-9.1,x,x,
